# MrgX1 agonist – agonists of human MrgX1 receptor | Q96LB2 | MrgX1-HEK293 cells, Fluo-4 calcium fluorescence, agonist mode; active compounds read high | B-score at 10 µM | 310,000 compounds, 0.44% hits;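 active means calcium response B-score plate-corrected fluorescence ratio at least 3 library SD, with starting fluorescence B-score inside 5 SD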
# Target sequence (Q96LB2 whole entry, looked up): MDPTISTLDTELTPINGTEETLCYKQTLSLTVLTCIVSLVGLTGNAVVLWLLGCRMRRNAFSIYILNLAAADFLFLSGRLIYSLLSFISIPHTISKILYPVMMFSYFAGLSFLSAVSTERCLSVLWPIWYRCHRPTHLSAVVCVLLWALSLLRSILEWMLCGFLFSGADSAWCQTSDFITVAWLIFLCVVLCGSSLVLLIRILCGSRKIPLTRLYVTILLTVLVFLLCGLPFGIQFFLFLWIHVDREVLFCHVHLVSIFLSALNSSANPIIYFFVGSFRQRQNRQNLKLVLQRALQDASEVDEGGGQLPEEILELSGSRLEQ
#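 System – MrgX1-expressing HEK293 cells · Incubation – cells plated overnight, dye loaded 0.5 h 37 °C, 0.5 h room temperature · Technique – kinetic Fluo-4 NW fluorescence of intracellular calcium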
# RGS4 pot – potentiators or activators of RGS4. HEK293 M3R/inducible RGS4, carbachol calcium flux Fluo4; active compounds read low. B-score at 10 µM. 310,000 compounds, 0.92% hits;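 active means B-score of the integrated calcium signal more than 4 SD below the library mean, with starting fluorescence not abnormally high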;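 further: negative B-score means reduced calcium response which marks RGS4 activation or potentiation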
#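 Test system: HEK293 cells with stable M3R and inducible RGS4; also added: carbachol at ECmax as muscarinic agonist stimulus; schedule: dye loading 30 min 37 °C, buffer rest 30 min RT; technique: kinetic calcium fluorescence imaging with Fluo4-AM dye, 2 µM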
# MrgX1 antag – antagonists of human MrgX1 receptor; 310,000 compounds, 1.3% hits; B-score at 10 µM; Q96LB2; AID 588676; MRGX1-HEK293 calcium flux, Fluo-4, BAM8-22 antagonism; active compounds read low;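 active means calcium-response B-score plate-corrected more than 3 library SD below zero, starting fluorescence within 5 deviations, no agonist response on first addition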;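 further: peak minus trough fluorescence over baseline after final BAM8-22 challenge near maximal dose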
# RGS4 inh – inhibitors of human RGS4; HEK293 M3R/RGS4 inducible, Fluo-4 calcium flux; active compounds read high; triggered by carbachol at its EC20; AID 463165; 310,000 compounds, 0.45% hits; B-score at 10 µM;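 active means B-score, a plate-corrected calcium signal, over three deviations above library mean, with baseline fluorescence within five deviations of library mean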;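 further: RGS4 expression induced by doxycycline in cells with stable M3 receptor; B-score is computed from the integrated fluorescence ratio over baseline after carbachol; higher B-score means a larger calcium signal and so more RGS4 inhibition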
# Target sequence (P49798 whole entry, looked up): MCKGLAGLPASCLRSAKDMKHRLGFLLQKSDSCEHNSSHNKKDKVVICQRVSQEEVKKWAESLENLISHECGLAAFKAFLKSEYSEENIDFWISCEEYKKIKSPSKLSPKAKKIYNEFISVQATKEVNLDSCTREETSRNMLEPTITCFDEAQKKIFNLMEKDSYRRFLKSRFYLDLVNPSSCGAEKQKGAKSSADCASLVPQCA
# MrgX1 allo act – allosterically activates human MrgX1 receptor signaling. Q96LB2. MrgX1-HEK293, Fluo-4 calcium flux, FDSS; active compounds read high. B-score at 10 µM. 310,000 compounds, 0.63% hits;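 active means plate-corrected calcium response at least 3 library SD above typical, normal starting fluorescence, not activating the receptor alone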;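 further: compound read alongside a low EC10 to EC30 dose of BAM8-22 agonist; peak minus trough fluorescence over baseline measured at the second addition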
# RGS4 act valid – RGS4 activation, validation assay | 1,100 compounds, 89% hits | shares compounds with RGS4 pot | inhibition, % at 10 µM | HEK293 M3R/RGS4 inducible, carbachol calcium flux Fluo4;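 active means inhibition above 3 SD of the buffer control wells, cut at about 41% in these data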;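 further: signal is the integrated peak-minus-minimum Fluo4 fluorescence over baseline ratio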
# M3R Ca counter – RGS4 activator counter-screen hit in non-induced cells. shares compounds with RGS4 pot. HEK293 M3R non-induced RGS4, Fluo4 calcium flux; after carbachol challenge at its EC90. inhibition, % at 10 µM. 1,100 compounds, 82% hits. AID 602283;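 active means inhibition exceeding 3 SD of buffer-only control wells, cut at about 26% in these data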;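 further: percent drop in integrated peak-minus-baseline over baseline Fluo4 ratio after carbachol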
# Active calls of the source: *; i = inactive; / = not tested or not shown. A selection: hits, their analogues and other compounds. The true share with any hit is near 3.5%.
SMILES,MrgX1 agonist,RGS4 pot,MrgX1 antag,RGS4 inh,MrgX1 allo act,RGS4 act valid,M3R Ca counter
CCCCCCNS(=O)(=O)c1ccc(Cl)s1,i,-9.97*,i,i,i,43.0*,83.8*
CCC(=O)Nc1cc(C(F)(F)F)ccc1N1CCOCC1,i,i,i,i,i,/,/
O=C(Cc1ccc(Cl)cc1)N1CCN(C(=O)c2ccco2)CC1,i,i,i,i,i,/,/
CN1/C(=C/C=C(C#N)C#N)C(C)(C)c2ccccc21,i,-7.76*,i,i,i,88.0*,82.3*
COc1cc(-c2cc(-c3ccc(N)cc3)[nH]c(=O)c2C#N)cc(OC)c1OC,i,-7.97*,i,i,i,0.0,0.0
COC(=O)c1ccc(CNC(=O)CSc2nc3sc(C)c(C)c3c(=O)n2C)o1,i,-8.15*,i,i,i,50.5*,0.0
CN1C(=O)c2ccc(N3CCCC3)cc2C1=O,i,i,i,i,i,/,/
CCOC(=O)c1c(NC(=O)/C=C/C(=O)O)sc(C)c1-c1ccc(C(C)(C)C)cc1,i,-11.7*,-5.17*,i,i,92.5*,89.8*
CCC(C)c1ccc(O)c(NC(=O)c2cccnc2)c1 (stereo not drawn),i,i,i,i,i,/,/
Cc1cc(Nc2ccccc2)nc(NCc2ccccc2)n1,i,i,i,i,i,/,/
CCC(C)(C)n1nnnc1C(c1ccccc1)N1CCN(Cc2ccccc2)CC1 (stereo not drawn),i,i,i,i,i,/,/
CCN1CCN(Cc2cccc(Oc3ccc(Cl)cc3)c2)CC1,i,-9.42*,i,i,i,92.5*,61.3*
COC(=O)C1=CN(C2CC2)C=C(C(=O)OC)C1c1ccc(C(=O)OC)cc1,i,i,i,i,i,/,/
CN(C)C/C=C/C(O)(c1ccccc1)c1ccccc1,i,-9.34*,i,i,i,93.0*,74.8*
CCN(CC)S(=O)(=O)c1ccc(N2CCCC2)c(NC(=O)CC(C)(C)C)c1,i,i,i,i,i,/,/
Cc1cc(S(=O)(=O)NCCC2=CCCCC2)ccc1Br,i,-9.55*,i,i,i,92.0*,83.3*
Cc1cc(C)c(C#N)c(SCC(O)COc2ccc(Br)cc2)n1 (stereo not drawn),i,-13*,i,i,i,94.5*,94.3*
Cc1nc(N2CCN(c3ccccc3O)CC2)c2c(-c3ccccc3)csc2n1,i,-11.3*,i,i,i,89.5*,33.8*
CCN(CC1CCCN(CCc2cccc(F)c2)C1)C(=O)c1cc2ccccc2o1 (stereo not drawn),i,-7.72*,i,i,i,78.0*,29.8*
O=C(NS(=O)(=O)c1ccccc1)c1ccccc1,i,i,i,i,i,/,/
Cc1cccc(S(=O)(=O)N2CCN(Cc3ccc4c(c3)OCO4)CC2)c1,i,-10.1*,i,i,i,67.5*,83.8*
Cc1sc(NC(=O)c2ccco2)c(CN2CCC(C)CC2)c1C,i,i,i,i,i,/,/
Cc1c(NS(=O)(=O)c2cccc(C(=O)O)c2)c(=O)n(-c2ccccc2)n1C,i,i,i,i,i,/,/
CCn1cnc2cc(NCc3ccc(OC)cc3)ccc21,i,i,i,i,i,/,/
CCn1ccnc1CNC(=O)c1ccc2oc(C(C)C)nc2c1,i,-8.24*,i,i,i,82.0*,47.3*
SMILES,MrgX1 agonist,RGS4 pot,MrgX1 antag,RGS4 inh,MrgX1 allo act,RGS4 act valid,M3R Ca counter
COc1ccc(S(=O)(=O)n2cnc3cc(C)c(C)cc32)cc1C,i,-10*,i,i,i,88.5*,45.8*
CCOC(=O)c1c(-c2ccccc2)csc1NC(=O)c1nn(CC)cc1Br,i,-7.63*,i,i,i,80.0*,0.0
Cc1c(C)n(Cc2ccccc2)c2ncnc(NCCCN(C)C)c12,i,-9.44*,i,i,i,70.0*,83.8*
CCOc1ccc(S(=O)(=O)N2CCN(Cc3ccc4c(c3)OCO4)CC2)cc1Cl,i,i,i,i,i,/,/
CCn1c(SCC#N)nc2c(c1=O)C1(CCCC1)Cc1ccccc1-2,i,-10.4*,i,i,i,69.0*,83.8*
COc1ccccc1N/C(N)=N/c1nc(C)cc(C)n1,i,i,i,i,i,/,/
CCCN=C1N/C(=C\c2ccco2)C(=O)N1c1ccccc1,i,i,i,i,i,/,/
Cc1ccc(CN2CCC(c3cc(-c4cccs4)n[nH]3)CC2)cc1,i,-16.6*,i,i,i,91.0*,68.3*
Cc1ccccc1CN1C(=O)/C(=C\c2ccc(C(=O)NCCN3CCOCC3)cc2)Sc2ccccc21,i,-12.1*,i,i,i,90.5*,81.3*
Cc1ccc(OS(=O)(=O)c2c(C)nn(C)c2Cl)c(C)c1,i,-9.9*,i,i,i,90.5*,93.3*
CCN1CCN(Cc2cccc(Oc3ccccc3)c2)CC1,i,-8.01*,i,i,i,61.5*,83.8*
CCSc1nnc(NC(=O)C(NC(=O)c2ccc(Cl)cc2)C(C)C)s1 (stereo not drawn),i,-9.43*,i,i,i,0.0,0.0
CCOC(=O)c1cc2c(ccn2C)n1Cc1ccc(Cl)cc1,i,i,i,i,i,/,/
COCCC(=O)Nc1ccc2c(c1)CN(C(=O)c1ccc(CSC)o1)CC2,i,i,i,i,i,/,/
Nc1ccc(C(=O)Nc2nccs2)cc1,i,i,i,i,i,/,/
CC(C)[C@H](N)c1cn([C@@H](CC(N)=O)C(=O)N2CCNCC2)nn1,i,/,i,/,i,/,/
CCc1ccc(NS(=O)(=O)c2cccc3nsnc23)cc1,i,-8.56*,i,i,i,72.5*,83.8*
O=S(=O)(c1cccs1)N1CCN(c2ccccc2)CC1,i,i,i,i,i,/,/
